Source: paper PMC12032937 (iScience, 2025)

Tests used:
mPRδ [1] = molecular target: T1, mPRδ (Mus musculus, UniProt Q6TCG5); experiment: PKC activation; type: cell-based; details: mPRδ-GFP cells, 300nM, 20 min, increase above control (100%)
T1 sequence (Q6TCG5 1-343): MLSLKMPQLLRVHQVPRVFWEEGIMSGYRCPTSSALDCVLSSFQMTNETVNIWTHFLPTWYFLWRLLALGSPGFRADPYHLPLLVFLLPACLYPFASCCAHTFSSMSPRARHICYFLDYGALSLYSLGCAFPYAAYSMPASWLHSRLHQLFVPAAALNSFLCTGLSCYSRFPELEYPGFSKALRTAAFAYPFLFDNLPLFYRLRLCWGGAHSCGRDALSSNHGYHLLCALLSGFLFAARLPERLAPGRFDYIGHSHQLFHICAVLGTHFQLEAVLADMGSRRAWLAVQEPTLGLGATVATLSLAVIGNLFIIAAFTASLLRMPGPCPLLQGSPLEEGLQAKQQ

mPRδ [2] = molecular target: T1, mPRδ; experiment: PKA activation; type: cell-based; details: mPRδ-GFP cells, 20 min, mean ± SEM, n=4
mPRε [3] = molecular target: T2, mPRε (Mus musculus, UniProt Q6TCG2); experiment: PKA activation; type: cell-based; details: mPRε-GFP cells, 20 min; for PKA activation, pPKA/PKA normalized to control (100%): mean ± SEM, n=4; for increase in PKA activation compared to control treatment: increase above control (100%)
T2 sequence (Q6TCG2 1-375): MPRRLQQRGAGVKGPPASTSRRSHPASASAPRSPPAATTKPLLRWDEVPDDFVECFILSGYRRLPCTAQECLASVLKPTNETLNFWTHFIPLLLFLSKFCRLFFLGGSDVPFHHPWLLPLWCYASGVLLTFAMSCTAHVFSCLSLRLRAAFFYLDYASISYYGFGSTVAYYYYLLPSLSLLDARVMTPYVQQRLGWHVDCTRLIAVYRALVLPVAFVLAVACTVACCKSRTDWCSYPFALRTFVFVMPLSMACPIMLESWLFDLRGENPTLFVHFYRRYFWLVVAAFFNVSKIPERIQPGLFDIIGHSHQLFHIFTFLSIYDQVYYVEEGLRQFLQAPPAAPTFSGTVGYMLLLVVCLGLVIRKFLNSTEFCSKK
How it was run: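 MDA-MB-231 cells lentivirally expressing mouse mPRε-C-terminal GFP, FACS-selected clonal line, kept in DMEM/10% charcoal-stripped FBS, passage ≤20. Treated 20 min with test compound at 3–300nM, lysed in RIPA with phosphatase inhibitors, immunoblotted for phospho and total kinase. Ratio normalized to control within the line, then to host MDA231 cells; n = 4 separate passages; two-way ANOVA, Sidak post hoc.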

mPRδ [4] = molecular target: T1, mPRδ; experiment: Gq luminescent reporter assay; type: cell-based
mPRε [5] = molecular target: T2, mPRε; experiment: Gs luminescent reporter assay; type: cell-based
How it was run: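 Clonal MDA-MB-231 cells stably expressing mouse mPRε with a C-terminal GFP tag, transfected (Lipofectamine 3000) with CRE-luciferase reporter, grown 72 h, then treated 6 h with a test compound concentration series; forskolin positive control. Lysed, luciferase luminescence read; runs kept only if positive control ≥2× untreated. Min/max scaled 0–100, curves fitted for EC50; n = 4.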

mPRδ [6] = details: MDA231 cells transiently transfected to express mPRδ; cited from earlier work

## CC(=O)[C@H]1CC[C@H]2[C@@H]3CC[C@H]4C[C@H](O)CC[C@]4(C)[C@H]3CC[C@]12C [ALLO, allopregnanolone]
mPRδ [1]
  increase in PKC activation/phosphorylation compared to control treatment: 43.58 ± 5.34%
mPRδ [2]; 3nM
  PKA activation, pPKA/PKA normalized to control (100%): 86.327 ± 5.39%
mPRδ [2]; 10nM
  PKA activation, pPKA/PKA normalized to control (100%): 91.441 ± 4.66%
mPRδ [2]; 30nM
  PKA activation, pPKA/PKA normalized to control (100%): 83.155 ± 4.54%
mPRδ [2]; 100nM
  PKA activation, pPKA/PKA normalized to control (100%): 98.624 ± 11.00%
mPRδ [2]; 300nM
  PKA activation, pPKA/PKA normalized to control (100%): 103.26 ± 14.05%
mPRε [3]; 3nM
  PKA activation, pPKA/PKA normalized to control (100%): 105.57 ± 15.02%
mPRε [3]; 10nM
  PKA activation, pPKA/PKA normalized to control (100%): 130.55 ± 16.45%
mPRε [3]; 30nM
  increase in PKA activation compared to control treatment: 53.44%
  PKA activation, pPKA/PKA normalized to control (100%): 153.4 ± 19.57%
mPRε [3]; 100nM
  increase in PKA activation compared to control treatment: 60.49%
  PKA activation, pPKA/PKA normalized to control (100%): 160.49 ± 20.14%
mPRε [3]; 300nM
  increase in PKA activation compared to control treatment: 64.44%
  PKA activation, pPKA/PKA normalized to control (100%): 164.44 ± 15.71%
mPRδ [4]
  EC50: 11.3 nM
mPRε [5]
  EC50: 2.5 nM
mPRδ [6]
  phosphorylation of ERK: significant increase

## CC(=O)[C@H]1CC[C@H]2[C@@H]3CCC4=CC(=O)CC[C@]4(C)[C@H]3CC[C@]12C [progesterone]
mPRδ [6]
  phosphorylation of ERK: significant increase
